Statin myotox sup: suppressors of statin myotoxicity in C2C12 myotubes, primary screen, cell-based, single point, plate reader | actives 0.78% (n = 330,000) | C2C12 myotubes + simvastatin, ATP luminescence, 48 h; scaled: DMSO 0, geranylgeraniol control 100 | rescue of ATP level, % at 7.49 µM | AID 602340, 2012;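 active = mean ATP rescue above about 67%, or every replicate alone reaching that limit, limit read from the data, passing the limit was not always enough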;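 also: myotubes were challenged with 10 µM simvastatin during compound exposure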
E-selectin induc: E-selectin induction in HUVECs, primary screen, imaging, HUVEC, immunofluorescence imaging, single point. normalized: neutral wells 0, TNF-alpha wells 100. activation, % at 7.58 µM. P16581. actives 0.37% (n = 260,000);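 active = mean E-selectin-positive cell signal at least 10% of the positive control, reached in at least 60% of replicates, without over 20% cell loss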
Target sequence (P16581 whole entry, looked up): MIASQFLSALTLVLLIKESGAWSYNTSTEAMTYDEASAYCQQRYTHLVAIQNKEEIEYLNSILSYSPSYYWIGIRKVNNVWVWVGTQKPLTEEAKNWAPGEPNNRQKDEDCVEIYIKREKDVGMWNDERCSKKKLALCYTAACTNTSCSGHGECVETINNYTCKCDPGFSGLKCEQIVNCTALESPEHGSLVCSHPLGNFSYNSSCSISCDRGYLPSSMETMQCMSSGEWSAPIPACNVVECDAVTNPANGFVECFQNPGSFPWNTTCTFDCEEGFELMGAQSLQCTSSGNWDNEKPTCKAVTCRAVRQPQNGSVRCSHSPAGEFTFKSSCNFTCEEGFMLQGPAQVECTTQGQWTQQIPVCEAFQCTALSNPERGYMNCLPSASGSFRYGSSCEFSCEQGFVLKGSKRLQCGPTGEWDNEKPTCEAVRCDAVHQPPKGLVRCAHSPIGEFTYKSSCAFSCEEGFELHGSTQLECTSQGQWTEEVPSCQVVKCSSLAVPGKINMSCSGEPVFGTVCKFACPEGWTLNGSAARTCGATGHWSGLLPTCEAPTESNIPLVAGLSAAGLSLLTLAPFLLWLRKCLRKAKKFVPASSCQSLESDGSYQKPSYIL
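Read-out: % PE-positive cells | Test system: HUVEC | Doses: One compound dose added by pin transfer | Buffer or medium: EGM-2 over gelatin coat | Signal: Immunofluorescence imaging | Benchmarks: TNF-alpha, DMSO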
DENV2 CPE: inhibitors of DENV2 cytopathic effect, primary screen, cell-based, plate reader, single concentration | DENV2-infected cells, cytopathic effect rescue | CPE inhibition, % at 9.99 µM | actives 1.7% (n = 350,000); in the data active = CPE inhibition above about 20%, passing the limit was not always enough; tested in BHK-21 cells;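 also: 0% = median of neutral control wells and 100% = median of positive control wells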
Numbers without * were called inactive; ? = inconclusive; nt = no result shown. Sampled rows, rich in hits. Any-hit rate of the full collection: about 2.2%.

SMILES | Statin myotox sup | E-selectin induc | DENV2 CPE
CCS(=O)(=O)N1CCCCN2[C@H](CO)[C@H](c3ccc(-c4cccc(C#N)c4)cc3)[C@H]2C1 | nt | -0.1 | -16.3
CC(=O)c1ccc(NC(=O)Nc2ccc3c(c2)nc(C)n3C)cc1 | nt | -0.4 | -4.3
C[C@@H]1CN([C@@H](C)CO)C(=O)c2cc(NC(=O)Nc3ccc(F)cc3)ccc2O[C@H]1CN(C)C | 8.7 | -2.6 | 26.6*
C[C@@H]1CN([C@@H](C)CO)C(=O)Cc2cc(NS(=O)(=O)c3ccc(F)cc3)ccc2O[C@@H]1CN(C)Cc1ccc(C(=O)O)cc1 | -14.4 | 0.0 | 29.8*
O=C(C[C@H]1CC[C@@H]2[C@H](COC[C@H](O)CN2Cc2cc(F)ccc2F)O1)N1CCc2ccccc2C1 | 36.2 | 0.0 | 8.4
CCn1c(CNc2ccc(F)cc2)nnc1SCC(=O)Nc1ccc(OC)cc1 | 119.0* | nt | nt
CC(C)(C)n1nnnc1C(c1cc2ccccc2o1)N1CCCC1 (centres undefined) | nt | 0.5 | -4.7
COc1ccc(Cl)c(OC)c1C(=O)NC(=O)Nc1nc(C)nc(C)n1 | -1.1 | 0.1 | -0.4
O=C(C[C@H]1C=C[C@@H](NC(=O)c2ccc3c(c2)OCO3)[C@H](CO)O1)NC1Cc2ccccc2C1 | -3.9 | 0.1 | -8.7
Nc1cccc2c(O)cccc12 | nt | 0.4 | 31.5*
CN1CCN(C(=O)C[C@H]2CC[C@H]3[C@@H](COC[C@H](O)CN3C(=O)c3ccccc3F)O2)CC1 | -6.2 | 0.2 | -4.3
CCCC(=O)Nc1ccc2c(c1)nc(CN1CCN(C(C)=O)CC1)n2C | 119.2* | nt | nt
C[C@H]1CN([C@@H](C)CO)S(=O)(=O)c2ccc(C3=CCCC3)cc2O[C@@H]1CN(C)Cc1cccc(C(=O)O)c1 | -17.7 | nt | 9.5
O=C(C[C@H]1CC[C@@H]2[C@H](COC[C@@H](O)CN2Cc2cccc(C(F)(F)F)c2)O1)NCCc1ccccc1 | -10.5 | 0.1 | 0.5
CC(=O)N1[C@@H](CO)[C@@H](c2ccc(C3=CCCC3)cc2)C12CN(C(=O)NC(C)C)C2 | nt | 0.0 | 40.6*
N#Cc1cc2c(nc1SCC(=O)N1CCCCC1)CCCCC2 | 116.8* | nt | nt
CN1C(=O)c2cc(NC(=O)c3cscn3)ccc2OC[C@H]2O[C@@H](CC(=O)N3CCOCC3)CC[C@@H]21 | 8.4 | 0.8 | 11.0
O=[N+]([O-])c1ccc(OCCCCN2CCCCC2)cc1 | nt | 0.0 | nt
C[C@H]1CN([C@@H](C)CO)C(=O)Cc2cc(NS(C)(=O)=O)ccc2O[C@H]1CN(C)S(=O)(=O)c1cn(C)cn1 | -11.7 | ? | ?
COc1ccc(NC(=O)Nc2ccc3c(c2)C(=O)N([C@@H](C)CO)C[C@@H](C)[C@@H](CN(C)C(=O)CCC(F)(F)F)OCCCC[C@@H](C)O3)cc1 | nt | 0.1 | -5.0
CC(=O)N(C)C[C@@H]1Oc2ncc(-c3cncnc3)cc2C(=O)N([C@H](C)CO)C[C@@H]1C | -7.8 | 0.2 | -5.8
CCS(=O)(=O)N1CCCCN2[C@H](C1)[C@H](c1ccc(-c3cccc(C#N)c3)cc1)[C@@H]2CO | nt | -0.4 | -11.9
CN(C)CC(=O)N1[C@H](C(=O)NC2CCC2)[C@@H](CO)[C@@H]2Cn3c(ccc(-c4ccccc4)c3=O)[C@@H]21 | 8.0 | -0.2 | -10.8
Cc1noc(C)c1NC(=O)Nc1ccc2c(c1)CC(=O)N([C@H](C)CO)C[C@H](C)[C@H](CN(C)C(=O)NC1CCCCC1)O2 | -16.0 | 0.1 | -6.9
FC(F)(F)c1cccc(-c2nnc(-c3ccccc3)c(N3CCOCC3)n2)c1 | 134.4* | nt | nt
SMILES | Statin myotox sup | E-selectin induc | DENV2 CPE
CCOC(=O)c1cn(CC)c2cc3c(cc2c1=O)OCO3 | 1.1 | -0.2 | 24.7*
Cc1noc(C)c1NC(=O)Nc1ccc2c(c1)C(=O)N([C@H](C)CO)C[C@@H](C)[C@H](CN(C)C)O2 | 7.0 | nt | ?
C[C@H]1CN([C@@H](C)CO)C(=O)c2cc(NC(=O)Nc3ccc4c(c3)OCO4)ccc2O[C@@H]1CN(C)C(=O)Nc1ccc(C(F)(F)F)cc1 | 90.9* | 3.5 | 6.6
COc1ccc(Nc2nc(-c3sc(N)nc3C)cs2)cc1 | -13.5 | nt | nt
COc1ccc(CCNCc2ccc(OCc3ccc(Cl)nc3)c(OC)c2)cc1OC | -7.9 | nt | nt
COc1cccc(S(=O)(=O)N(C)C[C@H]2Oc3cc(C4=CCCC4)ccc3S(=O)(=O)N([C@H](C)CO)C[C@@H]2C)c1 | -48.1 | 0.0 | 37.6*
C[C@H]1CN([C@@H](C)CO)C(=O)c2cccc(NC(=O)C3CCCCC3)c2O[C@H]1CN(C)S(C)(=O)=O | -9.3 | -1.6 | 2.7
COCCNC(=O)c1ccccc1NC(=O)C1COc2ccccc2O1 (centres undefined) | 13.2 | nt | nt
O=C1C[C@@H]2c3c(cccc3CN1Cc1ccccc1F)C[C@@H](O)[C@H]2O | 126.2* | -0.1 | 3.2
COc1ccccc1C(CNC(=O)COc1cc(C)ccc1Cl)N1CCCC1 (centres undefined) | 1.3 | -0.6 | -1.8
COc1ccc(-c2ccccc2[C@@H]2[C@@H](C#N)N(C(=O)C3CC3)[C@H]2CO)cc1 | nt | -0.2 | 26.5*
C/C=C/c1cccc(-c2nc(C(=O)Nc3nccs3)cc3c2[C@@H](CCO)N(C(=O)NC(C)C)C3)c1 | 14.8 | 0.1 | 6.6
Cc1noc(C)c1S(=O)(=O)Nc1ccc2c(c1)C(=O)N([C@@H](C)CO)C[C@@H](C)[C@H](CN(C)C(=O)CCC(F)(F)F)OCCCC[C@@H](C)O2 | nt | 0.1 | 3.1
C[C@H]1CN([C@@H](C)CO)C(=O)c2cc(NC(=O)Nc3ccccc3)ccc2O[C@@H]1CN(C)Cc1ccc(C(F)(F)F)cc1 | -22.1 | 0.2 | 1.7
C[C@H]1CN([C@@H](C)CO)C(=O)Cc2cc(NC(=O)CCC(F)(F)F)ccc2O[C@H]1CN(C)Cc1ccc2c(c1)OCO2 | 35.8 | -3.1 | 19.5
O=C(C[C@H]1CC[C@H]2[C@@H](COC[C@@H](O)CN2C(=O)c2ccc3c(c2)OCO3)O1)NC1CCC1 | 12.5 | 0.0 | -5.7
CN1C(=S)N2CCCN2C1c1ccccc1 (centres undefined) | 28.8 | 6.2 | -4.7
C[C@@H]1CN([C@@H](C)CO)C(=O)Cc2cc(NC(=O)CCC(F)(F)F)ccc2O[C@H]1CN(C)S(C)(=O)=O | 3.1 | 0.0 | 1.6
C[C@H](CO)N1C[C@H](C)[C@H](CN(C)Cc2ccc(-c3ccccc3)cc2)Oc2c(NC(=O)Nc3ccc(F)cc3)cccc2C1=O | nt | 0.1 | 14.1
COc1ccc(N2CCN(C(=O)c3cccc(NC4=NC5CS(=O)(=O)CC5S4)c3)CC2)cc1 (centres undefined) | 5.3 | 52.9* | -1.6
O=C1C[C@@H]2c3c(cccc3CN1Cc1ccc(Cl)cc1)C[C@@H](O)[C@H]2O | 118.5* | -0.1 | -22.2

Screening results: PubChem BioAssay, Broad Institute
